Sampled rows, rich in hits. Any-hit rate of the full collection: about 3.1%.
ADAM17 inh: inhibitors of human ADAM17. P78536. recombinant ADAM17, EDANS/DABCYL FRET peptide cleavage. inhibition, % at 6.95 µM. 370,000 compounds, 0.83% hits. AID 720648;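 active means inhibition above the mean of compounds lying between control limits plus 3 SD, set per campaign, cut at about 8.5% in these data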;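 further: 0% = DMSO-only wells as the low control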
Target sequence (P78536 215-824 limits assumed): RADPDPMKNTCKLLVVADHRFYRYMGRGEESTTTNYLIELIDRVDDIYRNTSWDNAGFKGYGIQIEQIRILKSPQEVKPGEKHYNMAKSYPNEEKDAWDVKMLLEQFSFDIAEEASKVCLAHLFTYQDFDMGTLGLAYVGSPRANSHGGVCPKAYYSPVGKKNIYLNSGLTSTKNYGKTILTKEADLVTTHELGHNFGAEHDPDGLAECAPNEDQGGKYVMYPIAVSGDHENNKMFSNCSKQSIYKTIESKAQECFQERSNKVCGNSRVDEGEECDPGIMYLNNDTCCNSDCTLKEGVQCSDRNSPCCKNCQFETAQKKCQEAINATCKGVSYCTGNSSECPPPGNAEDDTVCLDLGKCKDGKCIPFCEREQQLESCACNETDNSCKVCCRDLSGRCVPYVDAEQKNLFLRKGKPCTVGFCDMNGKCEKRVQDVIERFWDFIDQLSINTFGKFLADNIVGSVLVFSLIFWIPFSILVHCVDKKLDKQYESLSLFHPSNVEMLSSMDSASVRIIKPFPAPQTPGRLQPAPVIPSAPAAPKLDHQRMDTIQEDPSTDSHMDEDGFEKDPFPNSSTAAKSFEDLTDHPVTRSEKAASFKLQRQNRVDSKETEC
aDG glyco up: alpha-DG glycosylation activation; Pro5-aDG cells, alpha-DG glycosylation AlphaScreen (IIH6); 0% Pro5, 100% B10-LARGE cell signal; activation, % at 10 µM; 360,000 compounds, 0.22% hits;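 active means activation of at least 8% versus controls, or a plate z-score of at least 8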;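 further: Pro5 are CHO cells carrying HIG-tagged alpha-DG that lacks glycosylation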
ADAM10 inh: ADAM10 inhibition, QFRET primary screen. O14672. recombinant ADAM10, EDANS/DABCYL FRET peptide cleavage, 3 h. inhibition, % at 7 µM. 370,000 compounds, 0.62% hits;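 active means inhibition above a per-campaign cutoff equal to the mean of compounds falling between control-based bounds plus 3 SD, cut at about 20% in these data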;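 further: 0% = DMSO wells while the 100% control is not disclosed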
V-ATPase pH: alters yeast V-ATPase proton transport | response, % at 10 µM | AID 504577 | 350,000 compounds, 0.37% hits | S. cerevisiae, pHLuorin cytosolic pH fluorescence; in the data active means response mostly above about 7.3%, no sharp cut-off; inactive means mostly below about 5.4%; further: actives read high
Hep lipid drop: modulators of hepatic lipid droplet formation. AML12 mouse hepatocytes, oleate lipid droplets, BODIPY imaging. inhibition, % at 6.5 µM. 240,000 compounds, 0.4% hits. AID 1656;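 active means lipid droplet intensity inhibited by at least 50%, with more than 500 cells counted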
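Technique: fluorescence imaging, 20x objective, two fields per well / Assay system: AML12 hepatocytes (mouse) / Measure: % inhibition of lipid droplet signal / Doses: 6.5 µM single-point dosing / Incubation: overnight exposure / Reagent: 100 µM oleic acid challenge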
MPTP inh: permeability transition pore inhibition | inhibition, % at 10 µM | isolated mouse mitochondria, Ca2+ swelling absorbance, 30 min | 360,000 compounds, 1.4% hits;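 active means inhibition of 50% or more, scaled per plate between neutral and stimulator controls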;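 further: 0% = DMSO wells given calcium and 100% = 1 mM EGTA wells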
Lipid drop inh: hepatic lipid droplet formation inhibition, confirmed | shares compounds with Hep lipid drop | AML12 mouse hepatocytes, BODIPY lipid droplet imaging; droplets induced with 100 µM oleic acid | inhibition, % at 5.2 µM | 870 compounds, 65% hits | AID 463183;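 active means inhibition of lipid droplet metric at least 50%, with more than 300 cells in each of four replicates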;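 further: plate controls were DMSO with oleic acid for no effect and 5 µM Triacsin-C for full effect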
AML12 cytotox: AML12 hepatocyte cytotoxicity (counter-screen) | shares compounds with Hep lipid drop | AML12 mouse hepatocytes, DAPI nuclear morphology cytotoxicity imaging; hits give high values; cells fed 100 µM oleate overnight | z-score at 5 µM | 870 compounds, 3% hits | AID 463200; in the data active means z-score above about 6.3;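 further: compound exposure lasted overnight at 37 °C before fixation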
AML12 tox ATP: AML12 hepatocyte cytotoxicity, confirmed; cytotoxicity, % at 50 µM; shares compounds with Hep lipid drop; 530 tested, under 10 active; AML12 mouse hepatocyte viability, ATP luminescence; cells loaded with 100 µM oleic acid;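 active means cytotoxicity above 50% in each of four replicates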;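 further: compound exposure lasted overnight at 37 °C before the ATP read; 0% = DMSO-treated cells and 100% = wells with no cells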
Starred values were filed as active, the others as inactive; nt = no result given.

SMILES	ADAM17 inh	aDG glyco up	ADAM10 inh	V-ATPase pH	Hep lipid drop	MPTP inh	Lipid drop inh	AML12 cytotox	AML12 tox ATP
Cn1nc(C(F)(F)F)c(-c2cccc(C(F)(F)F)c2)c1NC(=O)c1ccco1	-0.2	0.1	0.9	-1.9	21.0	4.5	nt	nt	nt
C/C(N)=C(/C#N)C(=O)CSc1nnc(Nc2cccc(C)c2)s1	2.5	-0.1	4.9	1.2	77.8*	0.8	98.9*	-0.7	15.9
O=[N+]([O-])c1cc2c(c(CSc3nnc(Nc4ccccc4)s3)c1)OCOC2	-1.1	0.1	2.9	-3.0	64.1*	1.2	93.2*	-1.64	8.6
CC(=O)Nc1cccc(-c2ccnc3c2CC(C(=O)Nc2cccc(Oc4ccccc4)c2)O3)c1 (stereo unspecified)	7.2	-0.2	17.9	nt	nt	1.7	nt	nt	nt
CCc1nc2c(C#N)c(-c3ccc(Cl)cc3)ccn2n1	-3.5	0.2	-13.3	0.2	17.7	-1.7	nt	nt	nt
COc1ccc2nc(N=Nc3c(O)ccc4ccccc34)sc2c1	nt	nt	nt	nt	50.4*	nt	5.7	-0.123	nt
C=CCN1[C@H](CC(C)C)COc2cccc(F)c2S1(=O)=O	-5.1	nt	-9.8	nt	nt	nt	nt	nt	nt
COc1ccc(/C=C2\CC3(OC(=O)C4CCCCC4)CCCN2C3)cc1 (stereo unspecified)	1.1	nt	-2.1	nt	nt	nt	nt	nt	nt
CCCOC(=O)c1ccc(NC(=O)CCOc2ccccc2)cc1	3.8	0.4	13.0	1.3	52.2*	19.8	103.8*	-0.163	14.4
CC(C)CN1C[C@@H]2CSCCS(=O)(=O)N2C1=O	-7.2	nt	-5.0	nt	nt	nt	nt	nt	nt
CCOc1ccc(CCNC(=O)C2CC(=O)N(Cc3ccc(OC)cc3)C2)cc1OCC (stereo unspecified)	-0.7	-0.2	-3.6	2.2	57.2*	-0.3	93.1*	-0.162	16.0
COc1ccc(N2CCN(S(=O)(=O)c3c(C)noc3/C=C/N(C)C)CC2)cc1	-3.8	-0.2	-2.9	1.6	-21.9	0.2	nt	nt	nt
CCNC(=S)N1CCc2cc(OC)c(OC)cc2C1COc1ccccc1OC (stereo unspecified)	-128.8	-0.1	-387.3	1.0	62.1*	1.3	92.8*	-0.377	2.6
Nc1n[nH]c(N)c1N=Nc1cccc(F)c1	0.8	-0.2	5.2	-2.1	-4.4	-0.2	nt	nt	nt
O=C(NCCc1ccccc1)OCc1cn(Cc2ccc(F)cc2)nn1	-5.0	nt	-3.8	nt	nt	nt	nt	nt	nt
CC(C)(C)c1ccc(-c2nnc(SCC(=O)Nc3sc4c(c3C#N)CCCC4)o2)cc1	3.4	0.0	11.7	-1.5	57.9*	10.3	2.0	-1.26	nt
CC(C)c1[nH]nc2c1C(c1ccc(F)cc1)NC2=O (stereo unspecified)	-3.2	nt	-14.2	nt	nt	nt	nt	nt	nt
O=C1C(=O)N(Cc2ccc(-c3ccc(F)nc3)cc2)c2ccc(OC(F)(F)F)cc21	-0.8	nt	-3.9	nt	nt	nt	nt	nt	nt
COc1ccc(CC(=O)OCC(=O)c2c[nH]c3ccccc23)cc1	-0.4	0.1	-7.0	1.4	nt	-0.8	nt	nt	nt
CCOc1ccc(CCNC(=O)C2CCN(S(=O)(=O)N3CC(C)CC(C)C3)CC2)cc1OCC (stereo unspecified)	2.2	0.0	-3.9	1.7	81.9*	-0.6	4.8	-0.364	nt
CCN1C(=O)/C(=C/C=C2/Sc3ccc4ccccc4c3N2CCO)SC1=S	1.5	0.0	-13.4	2.3	76.8*	12.1	19.4	-0.306	nt
CC(C)(C)c1ccc(S(=O)(=O)N2CCC(C(=O)NCCC3=CCCCC3)CC2)cc1	2.9	nt	6.9	nt	nt	nt	nt	nt	nt
CCc1cc(-c2[nH]ncc2-c2ccc3c(c2)OCO3)c(O)cc1O	1.8	0.0	6.2	-1.9	6.2	5.3	nt	nt	nt
COC(=O)[C@]12C[C@H](CC(=O)N3CCN(C(=O)c4ccco4)CC3)C(=O)N(CCc3ccc(OC)c(OC)c3)C1=C[C@H](C1CCCC1)O[C@@H]2C	-0.8	nt	-3.8	nt	nt	nt	nt	nt	nt
CCCCN(CCCNC(=O)CN1C(=O)COc2ccccc21)c1ccccc1	-1.1	2.4	0.7	-2.6	52.8*	3.1	102.6*	-0.382	4.1
SMILES	ADAM17 inh	aDG glyco up	ADAM10 inh	V-ATPase pH	Hep lipid drop	MPTP inh	Lipid drop inh	AML12 cytotox	AML12 tox ATP
CCOC(=O)N(C)c1c(CC)nc2c(OCc3cccc(Cl)c3)cccn12	-3.8	0.9	-11.8	nt	nt	0.0	nt	nt	nt
COc1ccccc1CNS(=O)(=O)c1ccc2c(c1)CC(C)N2C(=O)C1CC1 (stereo unspecified)	5.5	0.4	10.9	-3.7	79.4*	3.9	106.0*	-1.11	17.9
CCCC(=O)N1CCN(Cc2ccc3c(c2)OCO3)CC1	-1.4	-0.1	-0.4	-2.1	10.3	0.0	nt	nt	nt
COc1ccccc1CNS(=O)(=O)c1ccc2c(c1)CC(C)N2C(=O)C1CCC1 (stereo unspecified)	0.8	2.1	2.6	-3.7	64.4*	33.8	99.3*	0.0839	21.5
CCOC(=O)N1CCN(C(=O)CSCC(=O)Nc2nc(-c3cccs3)cs2)CC1	-5.7	0.1	-5.6	-0.8	78.7*	-1.7	96.9*	-0.235	18.6
O=[N+]([O-])c1ccccc1NCCNc1ncc(C(F)(F)F)cc1Cl	-0.5	0.2	6.2	2.6	12.9	5.6	nt	nt	nt
CCOc1ccc(CCNC(=O)CCOc2cc(C)ccc2C)cc1OCC	1.8	0.0	-1.2	-4.8	97.5*	0.0	111.2*	-0.471	14.9
COc1ccc(NC(=O)CSc2nc3ccccc3nc2N2CCCCC2)cc1	-4.8	-0.5	-5.3	1.4	73.2*	1.3	108.4*	-0.721	1.2
COC(=O)C12C=C3CC(c4ccc(OC)cc4)=C3C(=O)N1Cc1[nH]c3ccccc3c1C2 (stereo unspecified)	-14.3	nt	-41.0	nt	nt	nt	nt	nt	nt
CCOC(=O)/C(C(=O)Nc1ccccc1Cl)=C1/NC(C)(C)Cc2ccccc21	-2.5	-0.1	-0.4	-4.0	52.9*	2.8	32.1	0.345	nt
O=C(COC(=O)c1ccco1)NCc1ccc2c(c1)OCO2	-8.7	0.0	-4.8	-0.1	-1.8	-0.5	nt	nt	nt
COc1ccc(-c2nc(SCC(=O)Nc3nccs3)c(-c3ccc(Cl)cc3)[nH]2)cc1	0.9	-0.2	-6.2	-2.2	14.2	0.7	nt	nt	nt
CCOc1ccc(CCNC(=O)CCS(=O)(=O)c2ccc(OC)cc2)cc1OCC	-7.1	-0.2	-6.5	-1.9	84.3*	2.9	97.2*	-0.439	10.3
Cc1nn(-c2ccccc2)c(C)c1/C=N/NC(=O)c1[nH][nH]c(=O)c1C	-1.6	nt	-7.0	nt	nt	nt	nt	nt	nt
CC(C)(C)c1ccc(S(=O)(=O)N2CCC(C(=O)N3CCN(C4CCCCC4)CC3)CC2)cc1	1.3	nt	-0.9	nt	nt	nt	nt	nt	nt
COc1ccc2c(c1)c(CC(=O)Nc1ccccc1OC)c(C)n2C(=O)c1ccc(Cl)cc1	1.0	-0.5	15.9	1.2	67.2*	3.3	-74.9	7.89	nt
COCCNc1nc(NCc2ccccc2OC)c2sccc2n1	-3.4	1.5	-14.5	nt	nt	0.8	nt	nt	nt
O=C(NCCc1c[nH]c2ccccc12)OCc1cn(-c2ccccc2Cl)nn1	-5.9	nt	-4.0	nt	nt	nt	nt	nt	nt

Compound activity: PubChem BioAssay, several laboratories
